Measurements taken from article PMC6839450 (ACS chemical biology, 2015).

What was measured:
Test in all cases: Cell viability
Details in all cases: Ac-peptide, up to 20 μM, 24 h, CellTiter-Glo
OCI-AML3 cells = assay type: cell-based
Summary of the method: (§1)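 Cells in OptiMEM with penicillin/streptomycin: MEFs (wild-type or Bax−/−Bak−/−) at 2.5 × 10^3 per well, adhered overnight and washed; OCI-AML3 at 1 × 10^4 per well. Serial dilutions of peptide from a 10 mM DMSO stock, or vehicle, were applied for 2 h at 37 °C serum-free, then FBS was added to 10%. CellTiter-Glo luminescence was read 24 h post-treatment.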

wild-type MEFs = assay type: cell-based, mouse
Summary of the method: as §1

Bax−/−Bak−/− (DKO) MEFs = assay type: cell-based, mouse
Summary of the method: as §1

BIM BH3_2: unmodified BIM BH3 domain peptide, amino acids 145–164; N-terminal cap depends on the assay
no effect: Effect on viability of OCI-AML3 cells (in words) (OCI-AML3 cells) | Effect on viability of wild-type MEFs (in words) (wild-type MEFs) | Effect on viability of Bax−/−Bak−/− (DKO) MEFs (in words) (Bax−/−Bak−/− (DKO) MEFs)
